# From ChEMBL document CHEMBL4513216, “Probing the Open Global Health Chemical Diversity Library for Multistage-Active Starting Points for Next-Generation Antimalarials” (ACS Infect Dis, 2020)
# Assay: Toxicity liver stage against HepG2, at 10uM
# Type: cell-based
# Design: test concentration 10 uM, cell line HepG2-A16-CD81EGFP
# Conditions: human, HepG2-A16-CD81EGFP cells; read-out: INHIBITION
# How it was run: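 Uninfected HepG2-A16-CD81EGFP cells, 3 × 10^3 per well, 1536-well, plated on prespotted compound at 10 μM final, parasite-free screening media added to match infected plates; puromycin 10 μM positive, DMSO 0.5% negative; run in parallel with 48 h PbLuc assay at 37 °C, 5% CO2; viability by CellTiter-Glo luminescence, normalized to controls.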
row,SMILES,cytotoxicity at 10 µM [%]
1,COc1cccc2c3c(c(=O)[nH]c12)CC(C)(C)O3,-6.1
2,C/N=C1\c2cc3cc(OC)ccc3n2CCN1C,-10.1
3,Cc1ccc2[nH]c(CO[C@H]3CN(c4ccc(C#N)cn4)C[C@H]3F)nc2c1,-1.6
4,CC(C)N[C@@H]1CO[C@H](CNC(=O)c2ccccc2)[C@H]1O,-5.73
5,CC(=O)N[C@H]1CCN2C(=O)[C@@H](Cc3c[nH]c4ccccc34)NC(=O)[C@H]12,-0.639
6,COc1ccc(CN2CCOC[C@H](OCc3ccccc3)C2)cc1,2.79
7,COCCCNC(=O)c1cn(C(C)(C)C)c2ncccc12,0.0915
8,COc1ccc(C2SC(C)=Nc3c2c(=O)[nH]n3C2CCCC2)cc1O (stereo not given),9.98
9,COc1ccc2nnc(CCCC(=O)NCc3ccccc3F)n2n1,-0.524
10,O=c1cc2c(nn1CN1CCN(c3ccc(F)cc3)CC1)CCC2,-2.15
11,O=C(c1ccoc1)N1CC[C@H]2[C@H]1CCN2CC1CC1,2.5
12,CO[C@@H]1CCN(C(=O)c2cc(C)on2)C[C@@H]1Cc1ccccc1,1.11
13,COCC(=O)N1CCc2nc(C(=O)N(C)C)sc2CC1,15.5
14,CCc1cnc(N2C[C@@H]3[C@@H](C(=O)NCC(C)C)CCS(=O)(=O)[C@@H]3C2)nc1,-135
15,c1cncc(COCC2CN(Cc3ccco3)Cc3nccn3C2)c1 (stereo not given),-157
16,CCC(=O)N1CCC2(CC1)CC(NC(=O)N(C)C)c1cc(C)ccc12 (stereo not given),8.39
17,Cc1noc([C@H]2CC[C@@H]3[C@@H](CCN3S(=O)(=O)C3CC3)O2)n1,-1.98
18,O=C(c1c[nH]cn1)N1CCCn2c(nnc2Cn2cccc2)C1,0.399
19,COCCNC(=O)c1c(-n2cnnn2)sc2c1CCCC2,3.51
20,CN(C)CCNC(=O)CNC(=O)N1CCc2c([nH]c3ccc(Cl)cc23)C1,7.36
21,COc1ccc2c(c1)CC(NC(=O)NCc1cccs1)CO2 (stereo not given),7.52
22,CC(C)N(C)C(=O)C1=NOC2(CCN(C(=O)c3ccc(Cl)cc3)C2)C1 (stereo not given),-16.7

row,SMILES,cytotoxicity at 10 µM [%]
1,Cn1cc(C(=O)N2C[C@@H]3COC[C@]3(COCc3cccnc3)C2)cn1,-0.8
2,O=C(c1ccc[nH]1)N1CCCC2(CCN(c3ccsc3)C2=O)C1 (stereo not given),-0.449
3,CCn1cc(CN(C)C(=O)c2cc(C(F)(F)F)n(C)n2)cn1,10.4
4,Cn1c(=O)n(C)c2nc(Cl)c(CC(=O)c3ccccc3)n2c1=O,-13.9
5,Cc1cc(C)n(CC(=O)N2CCC(c3nc(C(C)C)no3)CC2)n1,9.1
6,Cc1nc2[nH]cnc(Nc3cc(C)n(C)n3)c-2n1,6.69
7,CNC(=O)C1CN(C(=O)Cc2ccc(OC)cc2)Cc2cn(C)nc21 (stereo not given),2.99
8,c1cnc(Nc2cncc(C3CCCN(c4cnccn4)C3)n2)nc1 (stereo not given),-8.74
9,CC(C)S(=O)(=O)CC(=O)N1CCCC(n2ccnc2)C1 (stereo not given),10.2
10,OCCCN1CCCC1c1ccc(Br)cc1 (stereo not given),2.94
11,CC(C)C(CCO)NC(=O)Nc1ccc(-c2csnn2)cc1 (stereo not given),-10
12,COCCn1cc(NC(=O)NC(C)c2ccc(Cl)s2)cn1 (stereo not given),7.25
13,CCc1ncc(C(=O)N2CCN(c3nc(C)cc(OC)n3)CC2)s1,1.1
14,O=C(Cn1ccc(=O)[nH]c1=O)NCC1Cc2ccccc2O1 (stereo not given),3.74
15,CCn1nc(C)c(CNC(=O)NCC(C)(O)c2ccccc2)c1C (stereo not given),-7.12
16,CN(C)c1ccc(C(=O)N2CCCC2c2ccc(Cl)cc2)nn1 (stereo not given),-10.7
17,CCOCCCNC(=O)Cc1cccc(F)c1,12.1
18,COCCn1cc(C(=O)N2CCCC2c2ccc(F)cc2)ccc1=O (stereo not given),-0.12
19,c1ccc(-c2nc(CN3CCOC(Cn4cccn4)C3)cs2)cc1 (stereo not given),8.62
20,O=C(NCC1CC1)c1cnc(-c2ccccc2)nc1,7.5
21,Cc1cccc(CNC(=O)Nc2ccn(CCCC(=O)N(C)C)n2)c1,2
22,CC(Oc1ccccc1C(F)(F)F)C(=O)NCC(=O)N1CCCC1 (stereo not given),5.12

row,SMILES,cytotoxicity at 10 µM [%]
1,CN(C(=O)CN(Cc1cccc(O)c1)C1CCC(O)CC1)C1CC1 (stereo not given),-0.586
2,Cn1ccnc1COc1ccc(CSc2nnnn2C)cc1,-0.613
3,Cc1cccc(C(C)(C)CNc2cn[nH]c(=O)c2Cl)c1,23.3
4,COCCSc1ccc(C(C)NC(=O)Nc2cn[nH]c2)cc1 (stereo not given),8.88
5,NC(=O)CCn1nnc(-c2cc3ccccc3o2)n1,4.56
6,OCC(CO)Nc1ccc2ccc(Cl)c(Cl)c2n1,-8.82
7,Cc1cn2nc(Sc3nnc(C(C)C)n3C)sc2n1,2.3
8,CS(=O)(=O)NCC(=O)NC1(c2ccc(Cl)c(Cl)c2)CC1,-10.7
9,NC(=O)c1ccc(NC(=O)CCN2CCCC(N3CCCC3)C2)cc1 (stereo not given),-8.59
10,CCn1nc(C)cc1C(=O)N1C[C@@H]2C[C@@H](c3noc(C)n3)O[C@@H]2C1,8.06
11,NC(=O)N1CCc2ncc(CNC(=O)CC3CC3)n2CC1,2.11
12,CC(C)NC(=O)N1CCC2(CC1)Cc1ccccc1CN(C)C2=O,5.55
13,COCCN(C)C(=O)c1nc2c(s1)CCCN2c1ccc(C)nn1,-2.4
14,COCCN1CCN(Cc2ccoc2)Cc2cccnc21,-75
15,O=C(NCc1ccncc1)C1=NOC2(CCCNC2)C1 (stereo not given),5.31
16,CN1CCC(Cc2noc(CCc3nc4ccccc4nc3O)n2)CC1,7.23
17,Cn1cc2ncn(C3CCN(c4ccccc4F)CC3)c(=O)c2n1,4.44
18,CNc1nc(C)cc(N2CCC(C(=O)O)(n3ccc(C(C)C)n3)CC2)n1,1.52
19,N#Cc1cccc(N2CCC(c3nccn3Cc3cscn3)CC2)n1,1.46
20,COc1nc2c(cc1C(=O)NCCc1nc3c(s1)CCC3)CCC2,5.05
21,Cc1nc2c(c(=O)n1C)CN(C(=O)C1CCN(C(=O)C3CCC3)CC1)C2,-3.54
22,O=C(c1ccc(S(=O)(=O)NCc2ccon2)cc1)N1CCCCCC1,0.424

row,SMILES,cytotoxicity at 10 µM [%]
1,COc1cnc(N2CCC(c3ncc[nH]3)CC2)nc1,0.852
2,CC(C)c1cc(N2CCSCC2)n2nccc2n1,4.66
3,CC(C)(CN1CCCC1)CN1CCC(Cn2cc(CCO)nn2)CC1,1.87
4,Cc1ccc(C2(O)CCN(C(=O)c3cccc(S(C)(=O)=O)c3)CC2)nc1,-5.3
5,Cc1cc(C2CCCN2C(=O)Cn2c(C)cc(=O)c3ccccc32)on1 (stereo not given),-9.02
6,O[C@@]1(CNCC2(Cn3ccnc3)CC2)CCCN2CCCC[C@@H]21,5.09
7,CCCN1CC2(CCN(C)CC2)CC1C(=O)NCc1cc(C)nn1C (stereo not given),0.318
8,Cc1ccc(CC2COc3ccccc3C2)c(N)n1 (stereo not given),-7.12
9,Cc1cc(C)n(CCC2CC(=O)Nc3cc(O)c(C)cc32)n1 (stereo not given),-1.74
10,CCCC1COCCN1Cc1ccc(S(=O)(=O)NC)cc1 (stereo not given),-142
11,Cc1cc(=O)[nH]c(CCNC(=O)C(c2ccc(F)cc2)N(C)C)n1 (stereo not given),-9.78
12,CC(C)c1cc(N2CCC(N)CC2)n2nccc2n1,-18.1
13,CC(C)C(NC(=O)NCCNc1ncccn1)c1cccs1 (stereo not given),2.71
14,CN(C)c1cc(CNc2cncc(-n3cccn3)n2)ccn1,6.26
15,O=C(CC(F)(F)F)Nc1cc(F)ccc1OCC1CCCO1 (stereo not given),5.48
16,O=C(CCCc1ccccc1)N1CCC(Nc2cccnn2)CC1,-5.89
17,Cc1ccc(C(=O)N2CCN(CCc3ccccc3)CC2)c(=O)[nH]1,-7.1
18,COc1ccc(CNCC2CNc3cc(C)nn3C2)cn1 (stereo not given),-16.5
19,CC(C)c1n[nH]c(C2CN(C(=O)c3ccnc(C4CC4)n3)CCO2)n1 (stereo not given),-12.6
20,CC(=O)Nc1nc(C(=O)NC(C)c2ccncc2)cs1 (stereo not given),-6.5
21,Cc1cc(C[S+]([O-])CC(=O)NCC(C)C)no1 (stereo not given),-4.17
22,CCc1nc(C2CCCN2CC(=O)Nc2c(C)n[nH]c2C)no1 (stereo not given),-3.79

row,SMILES,cytotoxicity at 10 µM [%]
1,CCOc1ccc(Cl)c(C(=O)N2CCN(C(=O)c3ccoc3C)CC2)n1,-6.69
2,CNC(=O)NC(=O)CN1CCC(c2cccc(F)c2)C1 (stereo not given),-8.75
3,O=C(N1CCOCC1)N1CCC2(CCNC2)C1 (stereo not given),-2.89
4,CC1c2ncc(COc3cccnc3)n2CCN1C(=O)C1=CCCCC1 (stereo not given),3.39
5,COCc1nn(C(C)C)c2c1CCN(Cc1ccc(C)s1)C2,-5.82
6,CCN1CCn2c(C)cnc2C12CCN(C(=O)COC)CC2,6.5
7,O=C1C[C@H]2[C@@H](CCN2C(=O)c2ccoc2)N1CCN1CCOCC1,-5.26
8,COCC1CN(Cc2ccoc2)Cc2nnn(C)c21 (stereo not given),-3.73
9,Cc1cccc(CN2CCCC3(CCC(=O)N3CCN(C)C)CC2)n1 (stereo not given),-0.891
10,O=C1N(c2ccsc2)CCC12CCCN(Cc1ccccn1)C2 (stereo not given),2.03
11,CC1=N[C@@]2(CC[C@@H]3CN(CC(=O)N(C)C)C[C@@H]32)C(=O)N1CC(C)C,9.66
12,COCCN1CCC2(COCc3cnc(N(C)C)nc32)C1 (stereo not given),1.39
13,Cn1cc(CN2CCn3cc(Cn4cccn4)nc3C2)cn1,4.49
14,O=C(NCC1CC1)C1CCC2(CCN(C(=O)c3ccncc3)CC2)O1 (stereo not given),-0.0368
15,COC[C@H]1CC[C@@H]2[C@@H](CCN2Cc2ccco2)O1,-137
16,COCc1ncn2c1CN(C(=O)c1ccc3ccccc3n1)CC2,8.42
17,OC(CN1CCN(Cc2cc(F)ccc2F)CC1)C1CC1 (stereo not given),0.353
18,Cc1cnc(N2CCn3c(CN4CCOCC4)nnc3C2)nc1,-153
19,CCc1ncnc2c1CCN(Cc1ccc3c(c1)OCO3)CC2,-139
20,CN(C)C(=O)N1C[C@H](Oc2ccccn2)[C@H]2OCCC[C@H]21,6.07
21,Cc1cccc(CN2CC[C@@H]3[C@@H]2CCN3C(=O)c2cc(C)oc2C)n1,-4.42
22,O=C1CC2(CCN(CC3CC3)C2)CN1c1cccc(F)c1 (stereo not given),-6.25
